Experimental data: ChEMBL document CHEMBL5325455, “Daphnanes diterpenes from the latex of Hura crepitans L. and their PKCζ-dependent anti-proliferative activity on colorectal cancer cells” (Bioorg Med Chem, 2023)
Activity calls are given as the source filed them. The calls are words filed in the database; no cut-off is given here.

Experiments:
[1] = system: Colorectal epithelial cell; test: Cytostatic activity against human Colorectal epithelial cells isolated from patient with fistulized sigmoiditis cultured as organoids at 1 ug/ml incubated for 48 hrs by CellTiter-Glo luminescence assay; format: functional, cell-based; conditions: dose 1.0 µg/ml
Procedure, shortened: (§1)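 Primary colonic epithelial cells (3 control and 2 CRC patients) were expanded as organoids or spheroids in Matrigel with EGF/noggin/Wnt3a/R-spondin medium. Single cells were seeded at 2500/well and allowed 48 h to form colonoids, then exposed for 48 h at 0.01, 0.1 or 1 µg/mL, with 5FdU at 1 µg/mL as positive control. Viability was read by CellTiter-Glo luminescence versus DMSO or medium control.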

[2] = system: Colorectal epithelial cell; test: Cytostatic activity against human Colorectal epithelial cells isolated from left colon of patient with sigmoido-vaginal fistula for diverticulitis cultured as organoids at 1 ug/ml incubated for 48 hrs by CellTiter-Glo luminescence assay; format: functional, cell-based; conditions: dose 1.0 µg/ml; procedure, shortened: as §1
[3] = system: Colorectal epithelial cell; test: Cytostatic activity against human Colorectal epithelial cells isolated from patient with well-differentiated colonic adenocarcinoma and undergone nine courses of chemotherapy cultured as organoids at 1 ug/ml incubated for 48 hrs by CellTiter-Glo luminescence assay; format: functional, cell-based; conditions: dose 1.0 µg/ml; procedure, shortened: as §1
[4] = system: Colorectal epithelial cell; test: Cytostatic activity against human Colorectal epithelial cells isolated from left colon of patient with recurrent diverticulitis cultured as organoids at 1 ug/ml incubated for 48 hrs by CellTiter-Glo luminescence assay; format: functional, cell-based; conditions: dose 1.0 µg/ml; procedure, shortened: as §1
[5] = system: Colorectal epithelial cell; test: Cytostatic activity against human Colorectal epithelial cells isolated from patient with well-differentiated colonic adenocarcinoma cultured as organoids at 1 ug/ml incubated for 48 hrs by CellTiter-Glo luminescence assay; format: functional, cell-based; conditions: dose 1.0 µg/ml; procedure, shortened: as §1
Caco-2 [6] = test: Upregulation of PKCdelta protein expression in human Caco-2 cells at 1 ug/ml incubated for 48 hrs by Western blot analysis; format: functional, cell-based; conditions: dose 1.0 µg/ml
Procedure, shortened: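 Caco-2 cells, 0.25 × 10^6 per well, seeded 48 h before treatment; DMSO vehicle control. Optional 15 min pretreatment with 0.2 µM Gö6976. Cells lysed on ice after 48 h in pH 7.4 Tris/NaCl/Triton/EDTA buffer with protease and phosphatase inhibitors. 30 µg protein run on 4–15% SDS-PAGE, blotted to nitrocellulose, ECL detection. pSer664 and total PKCδ probed, ratio quantified, actin as loading control; one experiment.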

SARS-CoV-2 = test: Antiviral activity against SARS-CoV-2 assessed as reduction in progeny production measured 24 hrs post infection by PFU assay; format: functional, organism-based; conditions: Severe acute respiratory syndrome coronavirus 2, 24 h
Caco-2 [7] = test: Cytotoxicity against human Caco-2 cells assessed as cell death; format: functional, cell-based
Caco-2 [8] = test: Cytostatic activity against human Caco-2 cells assessed as inhibition of cell growth at 1 ug/ml incubated for 48 hrs by MTS assay; format: functional, cell-based; conditions: dose 1.0 µg/ml
Procedure, shortened: (§2)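 Caco-2 cells were seeded at 40 000/well 48 h before dosing. Compound was diluted from a 10 mg/mL DMSO stock into medium (0.125, 0.5 or 1 µg/mL final; DMSO ≤0.01%) and added in triplicate for 48 h. Viability was read by MTS absorbance at 490 nm and expressed relative to the DMSO control.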

Zika virus = test: Antiviral activity against ZIKV expressing GFP reporter gene measured 24 hrs post infection; format: functional, organism-based
Procedure, shortened: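 Cells in 96-well plates were exposed to serial concentrations starting at 50 µg/mL and infected with GFP-reporter Zika virus at MOI 1. At 24 h post-infection, cells were fixed in 3.7% PFA and GFP-positive cells were counted by flow cytometry.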

Caco-2 [9] = test: Cytostatic activity against human Caco-2 cells assessed as inhibition of cell growth at 1 ug/ml incubated for 48 hrs by MTS assay relative to control; format: functional; procedure, shortened: as §2

O=c1[nH]c(=O)n([C@H]2C[C@H](O)[C@@H](CO)O2)cc1F
Activity [1]: inactive
Activity [2]: inactive
Activity [3]: inactive
Activity [4]: inactive
Activity [5]: inactive

Cn1c2ccccc2c2c3c(c4c5ccccc5n(CCC#N)c4c21)CNC3=O
Activity (Caco-2 [6]): Active

C=C(C)[C@]1(O)C[C@@H](C)[C@]2(O)[C@H]([C@H]1O)[C@@H]1O[C@]1(COC(=O)CCCCCCCCCC(C)/C=C/CCCCC)[C@@H](O)[C@]1(O)C(=O)C(C)=C[C@H]12 (stereo not given in full)
IC50 (SARS-CoV-2): 34.2 µM
Activity (Caco-2 [7]): inactive
Activity (Caco-2 [8]): inactive
IC50 (Zika virus): > 50 µM

C=C(C)[C@]12C[C@@H](C)[C@@]34O[C@](/C=C/[C@H](O)[C@@H](O)CCCCCCCCC)(O[C@@H]1[C@@H]3[C@@H]1O[C@]1(CO)[C@@H](O)[C@]1(O)C(=O)C(C)=C[C@H]14)O2
Activity (Caco-2 [7]): inactive
Activity (Caco-2 [8]): Active

C=C(C)[C@]12C[C@@H](C)[C@@]34O[C@](/C=C/C=C/[C@H](O)CCCCCCCC)(O[C@@H]1[C@@H]3[C@@H]1O[C@]1(CO)[C@@H](O)[C@]1(O)C(=O)C(C)=C[C@H]14)O2
Activity (Caco-2 [7]): inactive
inhibition at 1 µg/mL (Caco-2 [9]): ~25%

C=C(C)[C@]12C[C@@H](C)[C@@]34O[C@](/C=C/C=C/C(=O)CCCCCCCC)(O[C@@H]1[C@@H]3[C@@H]1O[C@]1(CO)[C@@H](O)[C@]1(O)C(=O)C(C)=C[C@H]14)O2
IC50 (SARS-CoV-2): 50.2 µM
Activity (Caco-2 [7]): inactive
IC50 (Zika virus): > 50 µM
inhibition at 1 µg/mL (Caco-2 [9]): ~25%

C=C(C)[C@]12C[C@@H](C)[C@@]34O[C@](/C=C/C=C\C(=O)CCCCCCCC)(O[C@@H]1[C@@H]3[C@@H]1O[C@]1(CO)[C@@H](O)[C@]1(O)C(=O)C(C)=C[C@H]14)O2
Activity (Caco-2 [7]): inactive
inhibition at 1 µg/mL (Caco-2 [9]): ~25%
